Active and inactive are the calls of the source. No cut-off for these calls is given here.
What was measured:
[1] = biological target: T1, NAD-dependent protein deacetylase sirtuin-2 (Homo sapiens, UniProt Q8IXJ6); assay: Inhibition of human recombinant SIRT2 by Flour de Lys assay
T1 sequence (Q8IXJ6 whole entry): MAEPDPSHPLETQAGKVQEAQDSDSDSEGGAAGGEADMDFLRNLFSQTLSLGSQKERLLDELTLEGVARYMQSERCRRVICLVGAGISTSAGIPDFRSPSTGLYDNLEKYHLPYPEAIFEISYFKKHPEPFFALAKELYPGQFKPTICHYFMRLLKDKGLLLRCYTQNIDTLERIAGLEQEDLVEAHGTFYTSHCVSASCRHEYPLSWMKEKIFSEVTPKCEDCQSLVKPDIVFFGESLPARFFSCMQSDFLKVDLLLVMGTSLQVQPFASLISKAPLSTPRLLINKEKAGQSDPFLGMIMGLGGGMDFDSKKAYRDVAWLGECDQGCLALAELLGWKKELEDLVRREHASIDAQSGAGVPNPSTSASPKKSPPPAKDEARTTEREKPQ

Caenorhabditis elegans [2] = assay: Reduction of PABPN1 expression in transgenic Caenorhabditis elegans coexpressing nuclear GFP and PABPN1-A13 by Q-RT-PCR; assay type: functional, organism-based
Caenorhabditis elegans [3] = assay: Protection against mutant PABPN1-induced toxicity in transgenic Caenorhabditis elegans coexpressing nuclear GFP and PABPN1-A13 assessed as inhibition of nuclear collapse; assay type: functional, organism-based
Method in brief: (§1)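 Synchronized L1 transgenic worms incubated with drug in OP-50.1 liquid culture; nuclear GFP signals counted at young adulthood under 10x fluorescence microscopy. Percent rescue = ((test − control)/control) × 100, negative values indicating enhanced toxicity. At least 100 worms scored per dose, three independent assays; two-tailed Student's t-test unless stated otherwise.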

Caenorhabditis elegans [4] = assay: Protection against mutant PABPN1-induced toxicity in transgenic Caenorhabditis elegans coexpressing nuclear GFP and PABPN1-A13 assessed as inhibition of deffective worm motility; assay type: functional, organism-based
Method in brief: (§2)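 Worms were drug-treated from the synchronized L1 stage in OP-50.1 liquid culture. Day 3–5 adults were placed on a thin OP-50.1 lawn on NGM plates. Body bends (complete sinusoids) were counted immediately over 20 s. 60–100 worms were scored per dose, in three independent assays. Results are mean ± SEM versus untreated animals, checked by one-way ANOVA.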

Caenorhabditis elegans [5] = assay: Effect on nuclear integrity in transgenic Caenorhabditis elegans coexpressing nuclear GFP and normal PABPN1-A10; assay type: functional, organism-based
Method in brief: (§3)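 Synchronized L1 worms were kept in OP-50.1 liquid culture with the drug. Nuclear GFP signals were counted at young adulthood under a ×10 fluorescence microscope. Percent rescue = ((test − control)/control) × 100, where a negative value means enhanced toxicity. At least 100 worms were scored per dose, in three independent assays. Comparison was by two-tailed Student's t-test.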

Caenorhabditis elegans [6] = assay: Protection against mutant PABPN1-induced toxicity in transgenic Caenorhabditis elegans coexpressing nuclear GFP and PABPN1-A13 assessed as nuclear GFP fluorescence level relative to untreated control; assay type: functional; method in brief: as §1
[7] = biological target: T2, NAD-dependent protein deacetylase sirtuin-1 (Homo sapiens, UniProt Q96EB6); assay: Inhibition of human recombinant SIRT1 by Flour de Lys assay
T2 sequence (Q96EB6 whole entry): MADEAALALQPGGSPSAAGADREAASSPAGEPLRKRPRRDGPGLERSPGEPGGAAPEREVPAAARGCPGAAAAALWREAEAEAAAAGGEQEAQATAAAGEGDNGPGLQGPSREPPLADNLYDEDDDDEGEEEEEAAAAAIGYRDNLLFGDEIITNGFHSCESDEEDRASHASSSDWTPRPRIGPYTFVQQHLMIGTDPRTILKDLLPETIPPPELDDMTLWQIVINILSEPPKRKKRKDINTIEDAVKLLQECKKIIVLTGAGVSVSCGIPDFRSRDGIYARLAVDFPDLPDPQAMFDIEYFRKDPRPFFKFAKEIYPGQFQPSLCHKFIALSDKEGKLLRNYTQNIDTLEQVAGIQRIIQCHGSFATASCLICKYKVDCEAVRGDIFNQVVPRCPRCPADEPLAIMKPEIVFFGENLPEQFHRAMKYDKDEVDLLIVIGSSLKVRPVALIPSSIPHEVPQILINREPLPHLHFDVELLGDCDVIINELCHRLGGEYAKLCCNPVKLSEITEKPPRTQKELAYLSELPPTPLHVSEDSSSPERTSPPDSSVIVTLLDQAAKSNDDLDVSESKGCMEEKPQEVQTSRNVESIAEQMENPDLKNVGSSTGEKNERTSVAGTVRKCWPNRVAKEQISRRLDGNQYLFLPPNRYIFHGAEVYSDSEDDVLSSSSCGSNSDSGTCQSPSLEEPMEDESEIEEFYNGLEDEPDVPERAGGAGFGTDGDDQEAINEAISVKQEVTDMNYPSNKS

Caenorhabditis elegans [8] = assay: Protection against mutant PABPN1-induced toxicity in transgenic Caenorhabditis elegans coexpressing nuclear GFP and PABPN1-A13 assessed as inhibition of nuclear collapse at 11.1 uM; assay type: functional, organism-based; method in brief: as §3
Caenorhabditis elegans [9] = assay: Protection against mutant PABPN1-induced toxicity in transgenic Caenorhabditis elegans coexpressing nuclear GFP and PABPN1-A13 assessed as inhibition of deffective worm motility at 11.1 uM; assay type: functional, organism-based; method in brief: as §2
Caenorhabditis elegans [10] = assay: Effect on nuclear integrity in transgenic Caenorhabditis elegans coexpressing nuclear GFP and normal PABPN1-A10 assessed as nuclear GFP fluorescence level relative to untreated control; assay type: functional; method in brief: as §1
Caenorhabditis elegans [11] = assay: Protection against mutant PABPN1-induced toxicity in transgenic Caenorhabditis elegans coexpressing nuclear GFP and PABPN1-A13 assessed as inhibition of deffective worm motility at 33.3 uM; assay type: functional, organism-based
Method in brief: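 Drug-treated transgenic worms as day 3-5 adults placed on thin OP-50.1 lawn on NGM plates; body bends (complete sinusoids) counted immediately over 20 s. 60-100 worms per dose, three independent assays; mean ± SEM compared with untreated animals.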

Caenorhabditis elegans [12] = assay: Protection against mutant PABPN1-induced toxicity in transgenic Caenorhabditis elegans coexpressing nuclear GFP and PABPN1-A13 assessed as inhibition of deffective worm motility at 3.7 uM; assay type: functional, organism-based; method in brief: as §2
Caenorhabditis elegans [13] = assay: Protection against mutant PABPN1-induced toxicity in transgenic Caenorhabditis elegans coexpressing nuclear GFP and PABPN1-A13 assessed as inhibition of nuclear collapse at 3.7 uM; assay type: functional, organism-based; method in brief: as §3

| SMILES | IC50 [1] [µM] | Activity (Caenorhabditis elegans [3]) | Activity (Caenorhabditis elegans [5]) | IC50 [7] [µM] | also measured |
| --- | --- | --- | --- | --- | --- |
| CC(NC(=O)c1cccc(/N=C/c2c(O)ccc3ccccc23)c1)c1ccccc1 (stereo unspecified) | 34.5 | – | – | – | – |
| O=C1CCc2c(ccc3ccccc23)O1 | – | Active | inactive | – | Activity (Caenorhabditis elegans [2]): inactive; Activity (Caenorhabditis elegans [4]): Active |
| CC(NS(=O)(=O)c1ccc(/N=C/c2c(O)ccc3ccccc23)cc1)c1ccccc1 (stereo unspecified) | 22.6 | – | inactive | 44.1 | EC50 (Caenorhabditis elegans [4]): < 1 µM; Activity (Caenorhabditis elegans [6]): 10% |
| CC(NC(=O)c1ccccc1/N=C/c1c(O)ccc2ccccc12)c1ccccc1 (stereo unspecified) | – | Active | inactive | – | – |
| O=c1nc2oc3ccc4ccccc4c3cc-2c(=O)n1-c1ccccc1 | – | – | inactive | – | Activity (Caenorhabditis elegans [8]): Active; Activity (Caenorhabditis elegans [9]): Active |
| N#C/C(=C\c1ccc(-c2cc(Cl)ccc2Cl)o1)C(=O)Nc1cccc2ncccc12 | – | Dose-dependent effect | – | > 50 | Activity (Caenorhabditis elegans [10]): 10%; Activity (Caenorhabditis elegans [6]): 20% |
| NC(=O)[C@H]1CCCc2c1[nH]c1ccc(Cl)cc21 | – | Active | – | – | Activity (Caenorhabditis elegans [11]): Active |
| CC(NC(=O)c1ccc(/N=C/c2c(O)ccc3ccccc23)cc1)c1ccccc1 (stereo unspecified) | 29.9 | Active | inactive | 48.1 | – |
| CC(CSc1cccc(/N=C/c2c(O)ccc3ccccc23)c1)c1ccccc1 (stereo unspecified) | 19.2 | inactive | – | 40.3 | – |
| O=C1Oc2ccc3ccccc3c2CC1C(=O)c1ccccc1Cl (stereo unspecified) | 9.4 | Active | inactive | 89.8 | Activity (Caenorhabditis elegans [2]): inactive; Activity (Caenorhabditis elegans [4]): Active |
| O=c1nc2oc3ccccc3cc-2c(=O)[nH]1 | 244 | – | inactive | 5.3 | Activity (Caenorhabditis elegans [12]): Active; Activity (Caenorhabditis elegans [13]): Active |
| CC(C(=O)Nc1cccc(/N=C/c2c(O)ccc3ccccc23)c1)c1ccccc1 (stereo unspecified) | – | Active | inactive | – | – |

Source: ChEMBL document CHEMBL1159066 (J Med Chem, 2010)
